Bioassay records: PubChem, several laboratories
Most compounds without a hit are left out; they make up all but 2.4% or so of the library.
Autophagy mod – modulators of autophagy | MEF GFP-LC3 puncta imaging; test concentration mostly 10 µM | calls only at 10 µM (by protocol) | actives 0.98% (n = 190,000);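 active = percentage of spot-positive cells more than 3 SD above its plate mean, without a fluorescence outlier flag or 80% toxicity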;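 also: spot-positive cell cutoff set from DMSO-treated cells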
MDM2 E3 inh – Mdm2 E3 ligase (human) inhibition; Q00987; cell-based MDM2 ubiquitination luciferase reporter, 2 h; 0 = plate control, 100 = twice control, blank-subtracted; signal enhancement, % at 5 µM; actives 0.11% (n = 210,000); AID 1230;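 active = signal enhancement of 30% or more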;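 also: luminescence tracks abundance of the self-degrading MDM2-luciferase fusion protein; higher signal means inhibition of MDM2 E3 ligase activity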
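Test system: mammalian cells stably expressing self-ubiquitinating, self-degrading MDM2 E3–luciferase fusion; Amount: 2000 cells in each well; Medium: DMEM; Schedule: 4 h settle plus 2 h compound, 37 °C; Technique: SteadyLite luciferase luminescence after 15 min room-temperature reagent incubation; Benchmarks: plate control and blank wells.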
TNF necrop inh – inhibitors of TNF-alpha induced necroptosis in Jurkat FADD-/- cells. AID 463075. activation (protection from cell death), % at 10 µM. actives 0.068% (n = 220,000). Jurkat FADD-/- TNF necroptosis rescue, ATP luminescence, 24 h; 0 = TNF only, 100 = no-TNF cells;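 active = activation, meaning protection from cell death, of at least 50% relative to plate controls; inactive = activation below 50%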;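 also: necroptosis triggered by 40 ng/mL TNF-alpha added together with compound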
Hck Nef HTS – inhibitors of human Hck kinase activated by Nef. P08631. Recombinant Hck-YEEI plus Nef, Z-Lyte FRET kinase assay. inhibition, % at 20 µM. actives 0.68% (n = 220,000);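 active = Hck-Nef kinase inhibition above about 50%, limit read from the data; inactive = inhibition below that limit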;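 also: 0% = DMSO with Hck plus Nef and 100% = Hck alone without Nef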
Target sequence (P08631 whole entry, looked up): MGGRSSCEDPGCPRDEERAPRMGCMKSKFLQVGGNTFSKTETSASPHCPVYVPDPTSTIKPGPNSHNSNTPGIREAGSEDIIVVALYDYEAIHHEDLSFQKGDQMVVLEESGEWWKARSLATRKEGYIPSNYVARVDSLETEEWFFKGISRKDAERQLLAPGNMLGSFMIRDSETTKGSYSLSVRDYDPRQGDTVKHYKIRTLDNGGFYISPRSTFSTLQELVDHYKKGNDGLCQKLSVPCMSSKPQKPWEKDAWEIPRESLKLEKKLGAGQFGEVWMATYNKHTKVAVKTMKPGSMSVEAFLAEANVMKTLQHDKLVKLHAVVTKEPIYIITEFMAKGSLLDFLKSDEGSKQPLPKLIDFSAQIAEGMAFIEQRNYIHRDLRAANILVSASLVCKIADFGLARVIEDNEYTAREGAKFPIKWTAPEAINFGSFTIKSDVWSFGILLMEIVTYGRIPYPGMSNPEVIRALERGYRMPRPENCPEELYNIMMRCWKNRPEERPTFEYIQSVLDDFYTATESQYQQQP
L929 necroptosis – L929 zVAD cell death inhibition. actives 0.38% (n = 220,000). L929 zVAD necroptosis rescue, ATP luminescence, 24 h; with zVAD 60 µM. AID 1377. viability rescue, % at 10 µM;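 active = activation, scaled between plate controls, above about 75%, limit read from the data; inactive = activation under that limit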;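 also: 0% = zVAD with DMSO and 100% = DMSO alone without zVAD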
Dynein transport – blocks dynein driven cargo transport along microtubules; 3617.4 mouse cells, GR-EGFP nuclear translocation imaging; test concentration mostly 20 µM; stimulated with dexamethasone, 1 µM; active compounds read low; AID 1381; actives 0.47% (n = 220,000); z-score, hits read low;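 active = plate z-score of nuclear minus cytoplasmic receptor signal below a set negative limit, without overly bright fluorescence or cell loss, cut at about -3.5 in these data, passing the limit was not always enough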;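 also: z-score of nuclear minus cytoplasmic ring GR-EGFP intensity difference per well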
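Buffer or medium: tet-free, stripped-serum medium; Also added: dexamethasone, 1.0 µM final; Technique: high-content fluorescence imaging after fixation; Times: 48 h induction, 1 h compound, 30 min dex at 37 °C; Read-out: per-cell GR-EGFP intensity, nucleus versus surrounding cytoplasmic ring, well-averaged.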
Numbers without * were called inactive; i = inactive; · = no result shown; + = active, no number; ! = a repeat was not active.

SMILES	Autophagy mod	MDM2 E3 inh	TNF necrop inh	Hck Nef HTS	L929 necroptosis	Dynein transport
COCCn1c(=N)c(C(=O)NCc2ccco2)cc2c(=O)n3cc(C)ccc3nc21	i	-9.2	0.5	85.6*	-1.6	-0.00126
Cc1ccc(S(=O)(=O)NC(C(=O)Oc2cc3oc(=O)cc(C)c3cc2Cl)C(C)C)cc1 (configuration not stated)	i	·	1.2	100.3*	0.1	-0.776
COc1ccc(OC)c(-c2csc(N(CC3CCCO3)C(=O)C3CCCCC3)n2)c1 (configuration not stated)	+	-14.4	2.7	16.9	53.1	1.76
COc1ccc(C(=O)COC(=O)c2ccc(OC)c(OC)c2)cc1OC	i	-3.6	2.8	-2.6	2.1	0.232
COC(=O)C1=CN(C(C)C)C=C(C(=O)OC)C1c1cccc(OC)c1	i	-57.1	-1.2	60.6*	-0.5	-0.15
Cc1cc(C)c2nc(SCC(=O)N3CC(=O)Nc4ccccc43)c(C#N)cc2c1	+	-10.6	-11.3	10.5	-1.0	-1.7
COc1ccc(C(=O)N(C)c2c(C)n(C)n(-c3ccccc3)c2=O)cc1OC	+	-18.2	1.1	6.9	0.4	0.655
O=C(CSc1nnc(-c2cccnc2)n1CCc1ccccc1)N1CCCCC1	+	5.3	-2.3	-0.6	-0.5	2.9
O=C(Nc1cccc(Cl)c1)c1cc(N=Nc2ccc([N+](=O)[O-])cc2Cl)ccc1O	·	-14.3	-22.1	83.1*	1.6	-0.789
Fc1ccc(CNc2ncnc3c2cnn3-c2ccccc2)cc1	+	-15.2	0.3	-0.1	0.0	0.356
C=CCSC1=C(C#N)C(c2ccc(OCC)cc2)CC(=O)N1 (configuration not stated)	i	-7.9	0.1	-0.5	1.6	-0.209
Clc1ccc(CCNc2ncnc3nc[nH]c23)cc1	·	-13.9	-8.9	28.5	2.6	-1.13
Cc1cc(=O)oc2cc(OC(C)C(=O)O)c(Cl)cc12 (configuration not stated)	i	·	-0.5	1.3	0.2	0.181
COc1ccc2[nH]c(CN3CCC(CO)(CCOc4ccccc4)CC3)c(C)c2c1	+	4.1	9.2	21.9	3.5	-0.407
CC1=Nc2cc(C(=O)NCC3CCCO3)ccc2Sc2ccc(Br)cc21 (configuration not stated)	·	-10.3	-8.9	20.0	0.3	0.499
CCOC(=O)CCN(Cc1sccc1C)S(=O)(=O)c1ccc(F)cc1	i	-10.1	-0.1	-1.5	-0.8	-0.288
CC[C@H](C)[C@H](NC(N)=O)C(=O)Nc1ccc(NC(C)=O)cc1	·	-3.9	0.3	18.5	-0.7	0.802
NC(=O)C[n+]1ccc(/C=N/O)cc1	+	-4.0	2.1	16.5	2.8	-0.824
Cc1nc(Nc2ccc(Cl)cc2)c2nnn(Cc3ccccc3)c2n1	i	-2.4	2.1	15.4	37.2	-0.338
Cc1cc(NC(=O)CSc2nnc(-c3ccco3)o2)no1	i	-7.7	-0.2	-0.4	-0.2	1.85
Cc1cc2c(cc1C)C(c1ccsc1)CC(=O)N2 (configuration not stated)	i	-10.3	-2.0	4.7	0.0	1.19
CCOc1ccc2[nH]c3c(N4CCN(c5ccccn5)CC4)ncnc3c2c1	+	·	-6.5	-0.2	5.7	-0.2
O=C(CNC(=O)c1ccc(Br)o1)OCC(=O)c1cccc([N+](=O)[O-])c1	i	-3.6	-0.7	21.9	1.0	0.188
COc1ccc(NC(=O)c2ccc3c(=O)n(Cc4ccco4)c(=S)[nH]c3c2)c(OC)c1	i	2.0	-6.2	2.9	0.2	-0.747
CCCCn1c(Oc2ccc(C(=O)OC)cc2)nc2c1c(=O)n(C)c(=O)n2C	+	-10.2	-1.9	-5.1	-0.7	1.13
SMILES	Autophagy mod	MDM2 E3 inh	TNF necrop inh	Hck Nef HTS	L929 necroptosis	Dynein transport
Cn1nnnc1SCC(=O)NC1CCCc2ccccc21 (configuration not stated)	i	-9.9	-0.4	23.3	0.6	-0.76
O=C(Nc1ccc(S(=O)(=O)N2CCCCCC2)cc1)C1CCCO1 (configuration not stated)	i	-14.7	0.9	11.3	-0.1	-0.208
C/C(=N\NC(=S)NC1CCCCC1)c1ccc(C#N)cc1	+	-16.3	0.1	4.0	0.2	-0.957
CCOC(=O)c1ccc(NC(=O)c2ccc(NC(=O)c3ccccc3)cc2)cc1	i	-14.7	0.0	11.6	0.7	0.573
Cc1cccc(OCCCC(=O)Nc2nc3ccccc3[nH]2)c1	+	-5.0	36.4	12.7	25.2	0.333
COc1ccc(-c2c(C(F)(F)F)oc3c(CN4CCN(C)CC4)c(O)ccc3c2=O)cc1	i	-20.5	-0.8	0.3	-0.6	-0.697
O=C(c1ccc(COc2ccccc2Cl)o1)N1CCN(Cc2ccc3c(c2)OCO3)CC1	+!	5.8	-0.1	1.9	-0.8	-0.057
CCCCn1c(SCC(=O)Nc2cc(C(F)(F)F)cc(C(F)(F)F)c2)nnc1C(CC)N(C)C (configuration not stated)	i	-5.8	6.1	-0.9	1.0	0.557
CSc1cccc(NC(=O)c2ccc(Cl)nc2)c1	i	-13.4	0.3	0.8	0.5	-0.0799
COc1cccc(C(=O)OCCN2CCOCC2)c1	i	-90.5	0.5	10.4	-0.4	1.02
O=C(NNS(=O)(=O)c1ccc(Cl)cc1)c1cccc(S(=O)(=O)N2CCOCC2)c1	·	·	1.5	22.3	0.2	-0.236
COc1ccc(C2OC(=O)Cc3cc(OC)c(OC)cc32)cc1 (configuration not stated)	i	4.1	0.7	-0.5	0.8	1.62
COc1ccc(OC)c(Nc2nc(-c3ccccc3O)nc3ccccc23)c1	i	-20.1	0.7	-24.0	3.6	i
CC(C)C1CC(CCN2CCCCC2)(c2ccccc2)CCO1 (configuration not stated)	i	-14.4	0.5	-12.4	-0.3	1.24
O=S(=O)(NCC1CCCO1)c1ccc(S(=O)(=O)N(Cc2ccc(F)cc2)C2CCCCC2)cc1 (configuration not stated)	i	·	1.1	8.2	0.2	-0.337
Cc1ccsc1/C=N/NC(=O)c1ccc(Cn2cc(Br)cn2)o1	+	-8.1	0.6	-1.3	-0.4	0.922
Cc1ccccc1NC(=O)Cc1nc(CSc2nnc(-c3ccc4c(c3)OCO4)o2)cs1	i	-16.0	-0.1	4.7	-0.4	-0.66
COc1ccc(/C=N/Nc2cc(N(C)C)nc(N(C)C)n2)cc1	i	-5.4	0.3	9.9	4.2	-1.53
CCOC(=O)N1CCC(=NNC(=O)Cn2ccc(C(F)(F)F)n2)CC1	i	-5.7	0.9	14.5	3.0	-1.01
Cn1c(-c2c(N)n(C3CCCC3)c3nc4ccccc4nc23)nc2ccccc21	+	-21.6	1.2	-1.3	-0.3	0.32
